Reference: ChEMBL document CHEMBL4732129, “Rationally designed N-phenylsulfonylindoles as a tool for the analysis of the non-basic 5-HTR ligands binding mode” (Eur J Med Chem, 2021)
The source made the active and inactive calls. No cut-off for these calls is given here.

Assays:
[1] = target: 5-hydroxytryptamine receptor 6 (Homo sapiens, UniProt P50406); experiment: Displacement of [3H]-LSD from human 5-HT6 receptor incubated for 1 hr by microbeta counting method
Method in brief: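 Human receptor membranes from homogenized cell pellets, centrifuged twice at 35 000 g with a 15 min 37°C incubation between spins. Buffer 50 mM Tris–HCl, 0.5 mM EDTA, 4 mM MgCl2. Radioligand 2 nM [3H]-LSD. Nonspecific binding defined with 10 μM methiothepine. Incubated 1 h at 37°C, ended by filtration. Triplicates at 7–8 concentrations (10⁻¹¹–10⁻⁴ M). Ki by Cheng-Prusoff, means of ≥2 experiments.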

[2] = Dissociation constant, pKa of the compound; format: physicochemical
[3] = target: T1, 5-hydroxytryptamine receptor 1A (Homo sapiens, UniProt P08908); experiment: (§1) Displacement of [3H]-8-OH-DPAT from 5-HT1A receptor (unknown origin) incubated for 1 hr by microbeta counting method
T1 sequence (P08908 whole entry): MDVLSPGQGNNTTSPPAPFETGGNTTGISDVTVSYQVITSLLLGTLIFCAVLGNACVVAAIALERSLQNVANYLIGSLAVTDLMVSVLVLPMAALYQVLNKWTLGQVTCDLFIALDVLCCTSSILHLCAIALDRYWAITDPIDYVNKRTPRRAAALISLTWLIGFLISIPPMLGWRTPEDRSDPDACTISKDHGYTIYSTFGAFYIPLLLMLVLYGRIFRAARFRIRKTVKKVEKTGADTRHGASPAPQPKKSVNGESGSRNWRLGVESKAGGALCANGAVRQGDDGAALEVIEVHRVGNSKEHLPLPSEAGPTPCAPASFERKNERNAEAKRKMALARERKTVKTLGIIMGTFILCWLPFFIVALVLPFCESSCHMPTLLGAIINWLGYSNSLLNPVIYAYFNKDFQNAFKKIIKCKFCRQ
Method in brief: (§2)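 Membranes prepared from cell pellets by homogenization and two 35 000 g spins with a 15 min 37°C step between them. Buffer 50 mM Tris–HCl, 0.1 mM EDTA, 4 mM MgCl2, 10 μM pargyline, 0.1% ascorbate. Radioligand 1.5 nM [3H]-8-OH-DPAT. Nonspecific binding defined with 10 μM 5-HT. Incubated 1 h at room temperature, then filtered. Triplicates at 7–8 concentrations (10⁻¹¹–10⁻⁴ M). Ki by Cheng-Prusoff, means of ≥2 experiments.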

[4] = target: 5-hydroxytryptamine receptor 2A (Homo sapiens, UniProt P28223); experiment: Binding affinity to 5-HT2A receptor (unknown origin) incubated for 1 hr by microbeta counting based displacement assay
5-hydroxytryptamine receptor 2A, sequence (P28223 whole entry): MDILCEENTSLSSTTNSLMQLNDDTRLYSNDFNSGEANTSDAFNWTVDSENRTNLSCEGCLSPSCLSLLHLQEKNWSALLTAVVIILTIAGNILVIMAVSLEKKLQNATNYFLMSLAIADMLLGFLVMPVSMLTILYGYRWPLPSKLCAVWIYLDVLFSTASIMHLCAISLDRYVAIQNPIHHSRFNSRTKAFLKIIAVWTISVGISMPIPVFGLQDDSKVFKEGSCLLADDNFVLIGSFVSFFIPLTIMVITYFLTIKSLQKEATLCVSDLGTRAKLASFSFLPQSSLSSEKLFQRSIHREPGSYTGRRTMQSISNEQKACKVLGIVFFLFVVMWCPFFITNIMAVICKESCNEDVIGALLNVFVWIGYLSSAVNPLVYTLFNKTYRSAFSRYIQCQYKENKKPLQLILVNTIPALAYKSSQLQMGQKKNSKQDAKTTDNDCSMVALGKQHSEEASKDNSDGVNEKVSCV

[5] = target: 5-hydroxytryptamine receptor 7 (Homo sapiens) (UniProt P34969); experiment: Displacement of [3H]-5-CT from 5-HT7b receptor (unknown origin) incubated for 1 hr by microbeta counting method
5-hydroxytryptamine receptor 7 (Homo sapiens), sequence (P34969 whole entry): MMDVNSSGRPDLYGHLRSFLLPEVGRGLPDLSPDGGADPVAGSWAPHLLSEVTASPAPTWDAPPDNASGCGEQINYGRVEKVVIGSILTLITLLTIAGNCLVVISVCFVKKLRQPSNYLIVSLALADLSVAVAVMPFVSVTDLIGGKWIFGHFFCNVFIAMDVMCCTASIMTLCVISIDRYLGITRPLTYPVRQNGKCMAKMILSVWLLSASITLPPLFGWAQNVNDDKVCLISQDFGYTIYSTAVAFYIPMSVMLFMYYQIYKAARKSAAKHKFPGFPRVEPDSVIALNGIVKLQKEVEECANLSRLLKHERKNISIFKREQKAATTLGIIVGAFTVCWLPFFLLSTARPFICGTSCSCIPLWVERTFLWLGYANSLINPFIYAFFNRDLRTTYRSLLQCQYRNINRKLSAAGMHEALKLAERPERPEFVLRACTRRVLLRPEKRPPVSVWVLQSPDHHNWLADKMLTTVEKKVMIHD
Method in brief: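 Membranes from thawed cell pellets, homogenized and centrifuged twice at 35 000 g (20 min, 4°C) with a 15 min 37°C incubation between spins. Buffer 50 mM Tris–HCl, 4 mM MgCl2, 10 μM pargyline, 0.1% ascorbate. Radioligand 0.6 nM [3H]-5-CT. Nonspecific binding defined with 10 μM 5-HT. Incubated 1 h at 37°C, ended by rapid filtration. Triplicates at 7–8 concentrations (10⁻¹¹–10⁻⁴ M). Ki by Cheng-Prusoff, means of ≥2 experiments.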

[6] = target: T2, 5-hydroxytryptamine receptor 1A (Homo sapiens) (UniProt P08908); experiment: as §1; method in brief: as §2
T2 sequence (whole entry): T1 sequence (P08908 whole entry)

[7] = target: D(2) dopamine receptor (Homo sapiens, UniProt P14416); experiment: Displacement of [3H]-Raclopride from dopamine D2 receptor (unknown origin) incubated for 1 hr by microbeta counting method
D(2) dopamine receptor, sequence (P14416 whole entry): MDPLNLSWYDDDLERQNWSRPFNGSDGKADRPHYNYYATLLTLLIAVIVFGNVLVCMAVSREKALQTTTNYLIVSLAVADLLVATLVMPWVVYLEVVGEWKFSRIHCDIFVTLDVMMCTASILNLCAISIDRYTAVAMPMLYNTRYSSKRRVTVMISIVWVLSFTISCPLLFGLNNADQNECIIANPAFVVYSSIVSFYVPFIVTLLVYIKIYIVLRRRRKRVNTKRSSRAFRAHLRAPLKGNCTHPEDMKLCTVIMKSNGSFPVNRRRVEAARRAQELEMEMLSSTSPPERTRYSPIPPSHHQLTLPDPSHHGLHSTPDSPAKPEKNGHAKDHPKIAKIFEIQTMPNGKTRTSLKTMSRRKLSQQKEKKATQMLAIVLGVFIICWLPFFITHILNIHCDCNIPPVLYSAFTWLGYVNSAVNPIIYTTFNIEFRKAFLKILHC
Method in brief: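 D2L receptor membranes from cell pellets, homogenized and spun twice at 35 000 g with a 15 min 37°C step between spins. Buffer 50 mM Tris–HCl, 1 mM EDTA, 4 mM MgCl2, 120 mM NaCl, 5 mM KCl, 1.5 mM CaCl2, 0.1% ascorbate. Radioligand [3H]-raclopride. Nonspecific binding defined with 1 μM (+)butaclamol. Incubated 1 h at 37°C, then filtered. Triplicates at 7–8 concentrations (10⁻¹¹–10⁻⁴ M). Ki by Cheng-Prusoff, means of ≥2 experiments.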

5-hydroxytryptamine receptor 6, sequence (P50406 whole entry): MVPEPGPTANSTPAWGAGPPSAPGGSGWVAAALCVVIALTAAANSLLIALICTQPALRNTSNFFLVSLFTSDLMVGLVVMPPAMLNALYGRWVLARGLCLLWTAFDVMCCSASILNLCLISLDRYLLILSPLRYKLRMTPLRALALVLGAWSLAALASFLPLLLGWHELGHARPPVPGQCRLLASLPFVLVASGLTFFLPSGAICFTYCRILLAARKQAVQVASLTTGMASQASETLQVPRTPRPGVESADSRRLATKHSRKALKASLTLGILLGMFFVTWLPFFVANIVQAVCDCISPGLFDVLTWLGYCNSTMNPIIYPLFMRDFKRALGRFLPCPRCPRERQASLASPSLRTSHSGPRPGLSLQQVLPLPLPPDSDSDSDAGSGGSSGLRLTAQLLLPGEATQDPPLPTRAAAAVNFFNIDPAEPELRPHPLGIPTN

| SMILES | Ki [1] | pKa [2] | also measured |
| --- | --- | --- | --- |
| CN(C)c1cccc2c1ccn2S(=O)(=O)C1CCCCC1 | 4890 nM | – | – |
| O=S(=O)(c1ccccc1)n1ccc2cc(-c3ccccc3)ccc21 | 558 nM | – | – |
| CCCCS(=O)(=O)n1ccc2ccc(-c3ccncc3)cc21 | 1150 nM | – | – |
| CC(=O)N1CCN(c2cn(S(=O)(=O)c3ccccc3)c3ccccc23)CC1 | 97 nM | 0.6 | – |
| O=S(=O)(c1ccccc1)n1ccc2cc(N3CCCCC3)ccc21 | 360 nM | 1.9 | – |
| O=S(=O)(c1ccccc1)n1ccc2ccc(N3CCCCC3)cc21 | 403 nM | -0.4 | – |
| CN1CCN(c2cccc3c2ccn3S(=O)(=O)c2ccccc2)CC1 | – | 7.3 | Ki [3]: 164 nM; Ki [4]: 41 nM |
| O=S(=O)(c1ccccc1)n1ccc2cc(-c3ccncc3)ccc21 | 409 nM | 4.5 | – |
| O=S(=O)(c1ccccc1)n1ccc2c(N3CCCCC3)cccc21 | 128 nM | 5.4 | – |
| CN(C)c1cccc2c1ccn2S(C)(=O)=O | 4720 nM | – | – |
| O=S(=O)(N1CCCCC1)n1ccc2ccc(-c3ccncc3)cc21 | 1660 nM | – | – |
| O=S(=O)(C1CCCCC1)n1ccc2ccc(-c3ccncc3)cc21 | 2180 nM | – | – |
| COc1cccc2c1ccn2S(=O)(=O)c1ccccc1 | 262 nM | – | – |
| CN1CCN(c2ccc3c(ccn3S(=O)(=O)c3ccccc3)c2)CC1 | 27 nM | 7.4 | – |
| O=S(=O)(c1ccccc1)n1cc(N2CCN(CC(F)(F)F)CC2)c2ccccc21 | 2030 nM | 3.6 | – |
| O=S(=O)(c1ccccc1)n1ccc2ccc(-c3ccncc3)cc21 | 38 nM | 4.9 | Activity [5]: inactive; Activity [6]: inactive; Activity [7]: inactive; Activity [4]: inactive |
| O=S(=O)(c1ccccc1)n1ccc2c(N3CCN(CC(F)(F)F)CC3)cccc21 | 1740 nM | 3.9 | – |
| CN(C)c1ccc2ccn(S(=O)(=O)c3ccccc3)c2c1 | 211 nM | -0.3 | – |
| O=S(=O)(c1ccccc1)n1cc(-c2ccccc2)c2ccccc21 | 146 nM | – | – |
| O=S(=O)(c1ccccc1)n1ccc2ccccc21 | 159 nM | – | – |
| CN(C)c1cccc2c1ccn2S(=O)(=O)c1ccccc1 | 65 nM | 5 | Activity [5]: inactive; Activity [6]: inactive; Activity [7]: inactive; Activity [4]: inactive |

| SMILES | Ki [1] | pKa [2] | also measured |
| --- | --- | --- | --- |
| CS(=O)(=O)n1ccc2ccc(-c3ccncc3)cc21 | 4050 nM | – | – |
| O=S(=O)(c1ccccc1)n1ccc2cc(N3CCN(CC(F)(F)F)CC3)ccc21 | 5250 nM | 3.4 | – |
| O=S(=O)(c1ccccc1)n1ccc2ccc(N3CCN(CC(F)(F)F)CC3)cc21 | 1200 nM | 3.6 | – |
| COc1ccc2c(ccn2S(=O)(=O)c2ccccc2)c1 | 127 nM | – | – |
| O=S(=O)(c1ccccc1)n1ccc2c(-c3ccccc3)cccc21 | 162 nM | – | – |
| CN1CCN(c2cn(S(=O)(=O)c3ccccc3)c3ccccc23)CC1 | – | 7.4 | – |
| CN(C)c1cccc2c1ccn2S(=O)(=O)N1CCCCC1 | 39100 nM | – | – |
| CN1CCN(c2ccc3ccn(S(=O)(=O)c4ccccc4)c3c2)CC1 | 9 nM | 8.2 | Ki [3]: 247 nM; Ki [7]: 241 nM |
| CN(C)c1cn(S(=O)(=O)c2ccccc2)c2ccccc12 | 474 nM | 4.2 | – |
| O=S(=O)(c1ccccc1)n1cc(N2CCCCC2)c2ccccc21 | 219 nM | 4.5 | – |
| O=S(=O)(c1ccccc1)n1cc(-c2ccncc2)c2ccccc21 | 124 nM | 5 | – |
| CC(=O)N1CCN(c2cccc3c2ccn3S(=O)(=O)c2ccccc2)CC1 | 714 nM | 0.8 | – |
| CC(=O)N1CCN(c2ccc3c(ccn3S(=O)(=O)c3ccccc3)c2)CC1 | 4850 nM | 0.9 | – |
| O=S(=O)(c1ccccc1)n1ccc2c(O)cccc21 | 108 nM | – | – |
| O=S(=O)(c1ccccc1)n1ccc2c(-c3ccncc3)cccc21 | 1510 nM | 4.9 | – |
| c1ccc(Cn2ccc3ccc(-c4ccncc4)cc32)cc1 | 3260 nM | – | – |
| O=S(=O)(c1ccccc1)n1ccc2ccc(-c3ccccc3)cc21 | 178 nM | – | – |
| CN(C)c1cccc2c1ccn2Cc1ccccc1 | 2560 nM | – | – |
| CC(=O)N1CCN(c2ccc3ccn(S(=O)(=O)c4ccccc4)c3c2)CC1 | 97 nM | -0.4 | – |
| CCCCS(=O)(=O)n1ccc2c(N(C)C)cccc21 | 49900 nM | – | – |
| CN(C)c1ccc2c(ccn2S(=O)(=O)c2ccccc2)c1 | 82 nM | 3.3 | – |
